Laboratory results as given in ChEMBL document CHEMBL4689842, “EUbOPEN Chemogenomics Library wave 1” (2021).

System: HEK-293T
Assay: Multiplex assay against HEK293T;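 for Population Tubulin-Different-Phenotype (%): share of the cells with healthy nuclei that show this phenotype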
Type: toxicity, cell-based
Details: human
How it was run: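 Imaging took place on a CQ1 microscope at 37°C and 5% CO2 once compound had been added to live cells stained at seeding with Hoechst33342, BioTracker Green Microtubule Cytoskeleton Dye, MitoTracker Red and Annexin V Alexa Fluor 680. CellPathfinder machine-learning gating classed cells as Hoechst high-intensity objects or normal cells, classed normal cells as having healthy, pyknosed or fragmented nuclei, and classed pyknosed cells as mitotic or apoptotic. Tubulin, mitochondrial-mass and membrane-permeability phenotypes are per cents of the healthy-nucleus cells.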

[1] = 12 h, 1 µM, compound concentration 1 uM, replicate 1
[2] = 12 h, 1 µM, compound concentration 1 uM, replicate 2
[3] = 12 h, 10 µM, compound concentration 10 uM, replicate 1
[4] = 12 h, 10 µM, compound concentration 10 uM, replicate 2
[5] = 24 h, 1 µM, compound concentration 1 uM, replicate 1
[6] = 24 h, 1 µM, compound concentration 1 uM, replicate 2
[7] = 24 h, 10 µM, compound concentration 10 uM, replicate 1
[8] = 24 h, 10 µM, compound concentration 10 uM, replicate 2
[9] = 48 h, 1 µM, compound concentration 1 uM, replicate 1
[10] = 48 h, 1 µM, compound concentration 1 uM, replicate 2
[11] = 48 h, 10 µM, compound concentration 10 uM, replicate 1
[12] = 48 h, 10 µM, compound concentration 10 uM, replicate 2

## COc1cccc([C@@H](C)NCCCc2ccccc2Cl)c1.Cl [TECALCET HYDROCHLORIDE]
[1]
  Population Apoptotic (%): 45%
  Population Fragmented Nuclei (%): 9%
  Population Healthy Nuclei (%): 46%
  Population Hoechst High Intensity Objects (%): 11%
  Population Membrane Permeable-Phenotype (%): 2%
  Population Mitochondria Different-Phenotype (%): 83%
  Population Mitotic Cells (%): 54%
  Population Normal (%): 88%
  Population Pyknosed Nuclei (%): 44%
  Population Tubulin-Different-Phenotype (%): 57%
  Total Cell Count: 333
[2]
  Population Apoptotic (%): 16%
  Population Fragmented Nuclei (%): 3%
  Population Healthy Nuclei (%): 29%
  Population Hoechst High Intensity Objects (%): 3%
  Population Membrane Permeable-Phenotype (%): 11%
  Population Mitochondria Different-Phenotype (%): 45%
  Population Mitotic Cells (%): 83%
  Population Normal (%): 96%
  Population Pyknosed Nuclei (%): 67%
  Population Tubulin-Different-Phenotype (%): 41%
  Total Cell Count: 188
[3]
  Population Apoptotic (%): 80%
  Population Fragmented Nuclei (%): 9%
  Population Healthy Nuclei (%): 29%
  Population Hoechst High Intensity Objects (%): 12%
  Population Membrane Permeable-Phenotype (%): 2%
  Population Mitochondria Different-Phenotype (%): 100%
  Population Mitotic Cells (%): 19%
  Population Normal (%): 87%
  Population Pyknosed Nuclei (%): 60%
  Population Tubulin-Different-Phenotype (%): 93%
  Total Cell Count: 290
[4]
  Population Apoptotic (%): 59%
  Population Fragmented Nuclei (%): 3%
  Population Healthy Nuclei (%): 22%
  Population Hoechst High Intensity Objects (%): 4%
  Population Membrane Permeable-Phenotype (%): 4%
  Population Mitochondria Different-Phenotype (%): 95%
  Population Mitotic Cells (%): 40%
  Population Normal (%): 95%
  Population Pyknosed Nuclei (%): 74%
  Population Tubulin-Different-Phenotype (%): 95%
  Total Cell Count: 222
[5]
  Population Apoptotic (%): 36%
  Population Fragmented Nuclei (%): 8%
  Population Healthy Nuclei (%): 64%
  Population Hoechst High Intensity Objects (%): 9%
  Population Membrane Permeable-Phenotype (%): 2%
  Population Mitochondria Different-Phenotype (%): 73%
  Population Mitotic Cells (%): 63%
  Population Normal (%): 90%
  Population Pyknosed Nuclei (%): 26%
  Population Tubulin-Different-Phenotype (%): 52%
  Total Cell Count: 417
[6]
  Population Apoptotic (%): 27%
  Population Fragmented Nuclei (%): 3%
  Population Healthy Nuclei (%): 50%
  Population Hoechst High Intensity Objects (%): 2%
  Population Membrane Permeable-Phenotype (%): 10%
  Population Mitochondria Different-Phenotype (%): 25%
  Population Mitotic Cells (%): 72%
  Population Normal (%): 97%
  Population Pyknosed Nuclei (%): 46%
  Population Tubulin-Different-Phenotype (%): 44%
  Total Cell Count: 217
[7]
  Population Apoptotic (%): 74%
  Population Fragmented Nuclei (%): 11%
  Population Healthy Nuclei (%): 36%
  Population Hoechst High Intensity Objects (%): 9%
  Population Membrane Permeable-Phenotype (%): 0%
  Population Mitotic Cells (%): 25%
  Population Normal (%): 90%
  Population Pyknosed Nuclei (%): 51%
  Total Cell Count: 307
[8]
  Population Apoptotic (%): 63%
  Population Fragmented Nuclei (%): 4%
  Population Healthy Nuclei (%): 41%
  Population Hoechst High Intensity Objects (%): 5%
  Population Membrane Permeable-Phenotype (%): 1%
  Population Mitochondria Different-Phenotype (%): 100%
  Population Mitotic Cells (%): 36%
  Population Normal (%): 94%
  Population Pyknosed Nuclei (%): 53%
  Population Tubulin-Different-Phenotype (%): 97%
  Total Cell Count: 233
[9]
  Population Apoptotic (%): 20%
  Population Fragmented Nuclei (%): 6%
  Population Healthy Nuclei (%): 81%
  Population Hoechst High Intensity Objects (%): 5%
  Population Membrane Permeable-Phenotype (%): 2%
  Population Mitochondria Different-Phenotype (%): 22%
  Population Mitotic Cells (%): 79%
  Population Normal (%): 94%
  Population Pyknosed Nuclei (%): 11%
  Population Tubulin-Different-Phenotype (%): 23%
  Total Cell Count: 698
[10]
  Population Apoptotic (%): 23%
  Population Fragmented Nuclei (%): 7%
  Population Healthy Nuclei (%): 76%
  Population Hoechst High Intensity Objects (%): 3%
  Population Membrane Permeable-Phenotype (%): 8%
  Population Mitochondria Different-Phenotype (%): 15%
  Population Mitotic Cells (%): 76%
  Population Normal (%): 96%
  Population Pyknosed Nuclei (%): 16%
  Population Tubulin-Different-Phenotype (%): 49%
  Total Cell Count: 383
[11]
  Population Apoptotic (%): 73%
  Population Fragmented Nuclei (%): 15%
  Population Healthy Nuclei (%): 55%
  Population Hoechst High Intensity Objects (%): 10%
  Population Membrane Permeable-Phenotype (%): 1%
  Population Mitochondria Different-Phenotype (%): 94%
  Population Mitotic Cells (%): 26%
  Population Normal (%): 89%
  Population Pyknosed Nuclei (%): 29%
  Population Tubulin-Different-Phenotype (%): 89%
  Total Cell Count: 355
[12]
  Population Apoptotic (%): 58%
  Population Fragmented Nuclei (%): 4%
  Population Healthy Nuclei (%): 62%
  Population Hoechst High Intensity Objects (%): 2%
  Population Membrane Permeable-Phenotype (%): 0%
  Population Mitochondria Different-Phenotype (%): 93%
  Population Mitotic Cells (%): 41%
  Population Normal (%): 97%
  Population Pyknosed Nuclei (%): 33%
  Population Tubulin-Different-Phenotype (%): 96%
  Total Cell Count: 265
